Compound activity: PubChem BioAssay, several laboratories
Most compounds without a hit are left out; they make up all but 2.9% or so of the library.
SENP7 block: blocks the human protease SENP7; recombinant SENP7, Z-RLRGG-aminoluciferin luminescence, 40 min; inhibition, % at 5 µM; actives 1.5% (n = 330,000); AID 434973;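 active = inhibition above about 50% at the single test dose, limit read from the data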;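 also: plate controls were DMSO with enzyme for no effect and no enzyme buffer wells for full effect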
SENP8 block-1: blocks human SENP8 cleavage of Nedd8 substrate | Q96LD8 | recombinant SENP8, Nedd8 substrate fluorescence | inhibition, % at 20 µM | actives 0.64% (n = 360,000) | AID 602440; in the data active = inhibition mostly above about 40%, no sharp cut-off; inactive = mostly below about 27%
Target sequence (Q96LD8 whole entry, looked up): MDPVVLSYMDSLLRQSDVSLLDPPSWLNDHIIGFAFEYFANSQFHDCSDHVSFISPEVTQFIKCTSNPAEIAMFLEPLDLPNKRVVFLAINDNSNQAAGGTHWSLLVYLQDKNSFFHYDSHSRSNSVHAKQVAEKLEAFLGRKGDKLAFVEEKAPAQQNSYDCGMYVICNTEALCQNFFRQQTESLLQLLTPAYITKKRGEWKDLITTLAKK
SENP1 FRET inh: SENP1 (human) catalytic domain inhibition. recombinant SENP1 catalytic domain, CyPet-SUMO1-YPet FRET cleavage. inhibition, % at 10 µM. actives 0.21% (n = 360,000). AID 624204;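 active = inhibition at least 30% at 10 µM, raw YFP signal under a set limit, fluorescence ratio 0.5 to 1.5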;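 also: 0% = enzyme with DMSO and 100% = no enzyme wells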
Target sequence (Q9P0U3 419-644 limits assumed): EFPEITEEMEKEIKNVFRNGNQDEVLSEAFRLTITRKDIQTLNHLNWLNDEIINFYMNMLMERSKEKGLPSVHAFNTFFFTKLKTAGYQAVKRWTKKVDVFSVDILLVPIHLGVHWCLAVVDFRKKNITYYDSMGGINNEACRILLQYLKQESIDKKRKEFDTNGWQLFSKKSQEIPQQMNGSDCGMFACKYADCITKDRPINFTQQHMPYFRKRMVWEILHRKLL
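Compound: 10 µM single point, 0.5% DMSO; Test system: hSENP1 catalytic domain, recombinant; Timing: 50 min reaction at room temperature; Technique: FRET, CFP and YFP emission; Control set: no-enzyme wells low, DMSO-plus-enzyme wells high control.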
SENP8 block-2: inhibitors of human SENP8 protease; purified SENP8, Z-RLRGG-aminoluciferin cleavage, luminescence; inhibition, % at 10 µM; actives 1.2% (n = 330,000); AID 2540; in the data active = inhibition above about 50%
SENP6 block: inhibitors of human SENP6 protease | Q9GZR1 | Recombinant SENP6 catalytic domain, aminoluciferin luminescence | inhibition, % at 10 µM | actives 1.8% (n = 330,000);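 active = inhibition above about 50% at the single tested dose, limit read from the data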;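 also: plate controls were DMSO wells with enzyme for no effect and DMSO wells lacking enzyme for full effect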
HSP90 inh: inhibitors of HSP90 luciferase refolding in rabbit reticulocyte lysate. luciferase refolding luminescence, 3 h. inhibition, % at 5.6 µM. actives 0.91% (n = 290,000). AID 1789;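 active = inhibition above the screen-wide mean plus 3 SD, computed separately per campaign, cut at about 16% in these data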;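 also: 0% = DMSO wells and 100% = 60 µM geldanamycin wells; inhibitors lower the luminescence because luciferase stays unfolded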
SENP1 conf: confirmation of human SENP1 SUMO protease inhibitors; shares compounds with SENP1 FRET inh; recombinant SENP1, CyPet-SUMO1-YPet FRET cleavage; inhibition, % at 10 µM; actives 34% (n = 520); AID 651678; in the data active = inhibition mostly above about 35%, no sharp cut-off; inactive = mostly below about 32%;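 also: 0% = enzyme with DMSO and 100% = no enzyme control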
SENP1 kinetic: SENP1 (human) inhibition, kinetic confirmation | AID 651690 | actives 26% (n = 520) | shares compounds with SENP1 FRET inh | recombinant SENP1, CyPet-SUMO1-YPet FRET kinetic cleavage | inhibition, % at 10 µM; in the data active = inhibition mostly above about 32%, no sharp cut-off; inactive = mostly below about 29%;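 also: 0% = DMSO with enzyme and 100% = no enzyme substrate only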
An asterisk follows results filed as active; i = inactive; · = not tested or not shown.

SMILES	SENP7 block	SENP8 block-1	SENP1 FRET inh	SENP8 block-2	SENP6 block	HSP90 inh	SENP1 conf	SENP1 kinetic
C/C(=N\NC(=O)c1ccc(O)cc1)c1ccc2c(c1)Nc1ccccc1S2	-8	2	70*	-5	2	5	86*	56*
O=C1CC[C@@H]2C[C@@]3(C[C@@H]4CCN1[C@H]24)Nc1cc([N+](=O)[O-])ccc1NC3=NCc1ccccc1	·	31	55*	·	·	·	42*	26
Cc1cccc(NC(=O)c2ccc(NCCc3ccccc3)c([N+](=O)[O-])c2)c1	-2	17	86*	16	-7	0	15	8
Cc1nc(-c2cccc(NC(=O)c3cc4cc(Br)ccc4oc3=O)c2)cs1	4	16	38*	9	0	-2	-9	-6
CCOc1ccc(C(=O)NC(=S)Nc2ccc(NC(=O)c3ccco3)c(C)c2)cc1[N+](=O)[O-]	-7	17	3	-1	-12	2	·	·
O=C(NC(=S)Nc1ccc2c(c1)OCO2)c1ccccc1	-5	16	-5	5	22	-1	·	·
Cc1cc(C)c2cc(C#N)c(SCC(=O)NCc3ccco3)nc2c1	8	-63	41*	14	20	3	3	16
COc1ccc(/C=N/N2C(=O)CSC2=S)cc1Br	3	16	40*	-17	2	·	46*	31*
Fc1ccc(-n2nnc(-c3ccccc3)n2)cc1	-6	21	0	-1	7	3	·	·
Cn1ncc(N=Cc2ccccc2O)c1C(=O)Nc1ccccc1	-7	9	37*	-4	-8	-3	18	28
O=C1c2ccccc2CCCC12N=NCC2c1cccc2ccccc12 (stereo not given)	-4	14	-1	-12	-7	0	·	·
Cn1c(=O)c2[nH]c(-c3ccccc3Cl)c(O)c2n(C)c1=O	-2	-1	32*	-3	-10	-6	11	16
Oc1ccccc1-c1cc(-c2ccco2)[nH]n1	0	17	-5	19	34	-2	·	·
CCCOc1ccc(/C=N/Nc2cccc([N+](=O)[O-])c2)c(O)c1	-2	26	2	9	0	1	·	·
Cc1ccc2cc(/C=C(\C#N)C(N)=O)c(N3CCCCC3)nc2c1	9	-63	75*	-12	-3	-1	50*	39*
Cc1ccc(NC(=O)c2ccc(NCc3ccco3)c([N+](=O)[O-])c2)cc1Cl	-3	22	37*	-7	-5	3	24	17
Cc1oc(C(C)(C)C)cc1C(=O)Nc1ccc(C(=O)O)cc1	10	28	1	3	9	2	·	·
CCc1nc2ccc(C(=O)NC3CCN(Cc4ccccc4)CC3)cn2c1N(C)Cc1cc2ccccc2s1	·	-12	-23	·	·	·	·	·
S=C(Nc1cccc2ccccc12)Nc1cccc2ccccc12	·	i	-26	·	·	·	·	·
Nc1ccn(CC(=O)NCCc2ccccn2)c(=O)n1	-6	6	2	-2	3	·	·	·
O=C(CN1CCN(c2ccccc2O)CC1)Nc1cccnc1Cl	-4	4	2	-1	-12	2	·	·
CCOc1ccc2ccccc2c1/C=N/NC(=O)c1ccncc1	-3	-19	-2	-6	7	-3	·	·
COc1ccc([C@H]2CC(=O)C=C(c3cccc(Cl)c3O)C2)cc1OC	-3	9	33*	7	-3	·	74*	62*
CCOC(=O)C1CCCN(C2=NC(=O)/C(=C/c3ccc(O)c(OC)c3)S2)C1 (stereo not given)	3	-89	69*	5	7	-1	110*	66*
COc1ccc2oc(=O)c(/C(N)=N/NC(=O)c3ccncc3)cc2c1	4	-23	37*	7	-8	4	8	9
SMILES	SENP7 block	SENP8 block-1	SENP1 FRET inh	SENP8 block-2	SENP6 block	HSP90 inh	SENP1 conf	SENP1 kinetic
CC(C)CNC(=O)c1ccc(C2SCC(=O)N2Cc2ccccc2)cc1 (stereo not given)	-1	-77	46*	-3	-5	2	35*	29
CCOC(=O)CSC1=NC(=O)/C(=C/c2ccc(Br)cc2)S1	38	11	5	43	40	-7	·	·
Nc1c2c(nc3cccc(Cl)c13)N(c1ccccc1)CC2	-3	-40	55*	-11	-22	0	-12	-3
O=C(COC(=O)c1ccccc1O)Nc1cccc2ccccc12	2	-200	2	0	-10	·	·	·
COc1ccc(OC)c(/C=C2\SC(=S)N(N3CCOCC3)C2=O)c1	1	30	39*	-4	-26	-1	3	0
CCOCCCNCc1ccc(OCc2ccccc2C)c(OC)c1	-5	21	3	0	-9	1	·	·
CCCCc1cc(=O)oc2c(C)c(OCC(=O)NCC3CCC(C(=O)O)CC3)ccc12 (stereo not given)	5	-33	0	-8	1	-1	·	·
COc1ccc2ccccc2c1/C=N/Nc1ccc(Cl)c(C(=O)O)c1	9	-183	-27	5	10	12	·	·
O=[N+]([O-])c1ccc2[nH]c(O)c(N=Nc3ccc(F)cc3)c2c1	-9	36	56*	-20	-27	0	10	5
COc1ccc(NS(=O)(=O)c2c(C)cc(C)cc2C)cn1	1	18	-1	8	4	1	·	·
CC(=O)Nc1ccc(OCC(=O)Nc2ccc(Cl)c(S(=O)(=O)N3CCOCC3)c2)cc1	3	11	3	-7	-15	·	·	·
O=C(Cc1n[nH]c(=O)[nH]c1=O)N/N=C/c1c(O)ccc2ccccc12	1	-16	39*	-3	-4	-5	-18	21
O=CN1Cc2[nH]c3ccccc3c2N(c2ccc(Cl)cc2)C1=O	-5	2	31*	-3	9	-1	-9	29
N=c1oc2ccc([N+](=O)[O-])cc2cc1C(=O)NCc1ccccc1	-12	23	57*	-10	3	-1	60*	34
O=C(Cc1cccs1)Nc1cccc([N+](=O)[O-])c1	2	21	-5	3	5	-3	·	·
N#CCNc1ccc([N+](=O)[O-])cc1C#N	-9	8	3	-4	-11	8	·	·
COc1cc(C(=O)OCC(=O)NC2CC2)ccc1OCCC(C)C	13	8	0	-6	17	·	·	·
N#C/C(C(=O)N1CCOCC1)=C1/SC(Cc2ccccc2)C(=O)N1c1ccccc1 (stereo not given)	0	12	37*	-2	-4	1	-5	4
